Data set [1] is described as follows: Chiral HPLC analysis of zeaxanthin stereoisomers in tissues. The format is in vivo. The conditions noted are these: Isx^−/−/Bco2^−/− mice on 250 mg/kg 3R,3′R-zeaxanthin diet.
The nature of data set [2]: Light exposure experiment: zeaxanthin metabolites in eye and liver by HPLC. Type of data set: in vivo. The conditions noted are these: albino Isx^−/−/Bco2^−/− mice, 250 mg/kg zeaxanthin, 4 weeks. Put shortly:
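Albino mice were fed the 250 mg/kg or control diet for 4 weeks after weaning. Three groups were used: 24 h/day darkness (DC), a 12/12 h light/dark cycle (L/DC), or L/DC plus twice-weekly light stress from week 2 (LS). For light stress, mice were dark-adapted overnight, pupils were dilated with 1% tropicamide, and mice received 85,000 lux white light for 2 min. Whole eye and liver carotenoids were then quantified by HPLC.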

The nature of data set [3]: Food intake and liver weight during zeaxanthin dietary intervention. The format is in vivo. As to conditions: Bco2^−/− and Isx^−/−/Bco2^−/− mice, 0, 50, 250 mg/kg diet. In short, it runs like this:
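Male and female mice were placed on vitamin A-free diets after weaning at 4 weeks old, for 4 weeks. Zeaxanthin was given as water-soluble beadlets incorporated into the diet. Fresh diet was given weekly, and body weight was recorded then. Food consumption was the leftover food per cage divided by the number of mice in the cage. At study end, mice were anaesthetised and livers dissected and weighed.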

Data set [4] is described as follows: HPLC analysis of zeaxanthin content in fecal matter during dietary intervention. The format is in vivo, mice. As to conditions: 50 mg/kg zeaxanthin supplementation, 28 days. Put shortly:
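Mice were fed vitamin A-free diets starting at weaning. Feces were collected on days 0, 1, 2, 4, 7, 14, 21 and 28 of the 28-day intervention. Carotenoids were extracted from about 25 mg feces under dim red light (<600 nm). Zeaxanthin was quantified by HPLC.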

Data set [5] concerns albino Isx^−/−/Bco2^−/− mice. In words: Electroretinography. The conditions noted are these: 250 mg/kg versus 0 mg/kg, 4 weeks. The format is in vivo.
The test system of data set [6] is albino Isx^−/−/Bco2^−/− mice. The experiment in a line: Skin colour phenotype of supplemented albino mice. Type of data set: in vivo. The conditions noted are these: 250 mg/kg zeaxanthin, 4 weeks, hypercarotenemia. Put shortly:
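Albino mice were fed a vitamin A-free diet containing 250 mg/kg zeaxanthin or no zeaxanthin (control) for 4 weeks, starting immediately after weaning. Skin colour of the ears, eyelids and nostrils was inspected and photographed.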

The subject of data set [7] is albino Isx^−/−/Bco2^−/− mice. In words: Optical coherence tomography. The format is in vivo. As to conditions: 250 mg/kg versus 0 mg/kg, 4 weeks.
Data set [8] is classed as in vivo, mice. Put shortly:
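Male and female mice were fed vitamin A-free diets for 4 weeks from weaning; the WT cohort received the 250 mg/kg diet. Tissues were weighed and snap-frozen at -80 °C. Carotenoids were extracted under dim red light from about 25 mg of intestinal segments, liver or eWAT, 100 uL serum, or one whole eye. Analysis was normal-phase silica HPLC with diode-array detection. Data are means ± SD, n=5 (eWAT: 3 females, 2 males); two-way ANOVA.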

`CC1=C(/C=C/C(C)=C/C=C/C(C)=C/C=C/C=C(C)/C=C/C=C(C)/C=C/C2=C(C)C[C@H](O)CC2(C)C)C(C)(C)C[C@H](O)C1` [3R, 3′S-zeaxanthin]: the “presence in the eyes by chiral HPLC” value in data set [1] is listed as “no peak with a retention time of 3R, 3′S-zeaxanthin was detected”.
As for `CC1=CC(=O)CC(C)(C)C1/C=C/C(C)=C/C=C/C(C)=C/C=C/C=C(C)/C=C/C=C(C)/C=C/C1C(C)=CC(=O)CC1(C)C` (centres unmarked) [oxidized zeaxanthin, ε,ε-carotene 3, 3′-dione], the “concentration in the eyes of L/DC and LS groups compared to DC group” value in data set [2] was “increased”.
As for `CC1=C(/C=C/C(C)=C/C=C/C(C)=C/C=C/C=C(C)/C=C/C=C(C)/C=C/C2=C(C)C[C@@H](O)CC2(C)C)C(C)(C)C[C@H](O)C1` [zeaxanthin, 3R,3′R-zeaxanthin], the “total zeaxanthin or its oxidized form in liver between light treatment groups” value in data set [2] is given as “no light-dependent increase”. Also, in data set [2] (DC, L/DC, LS), the “ocular levels between different light groups” value is given as “remained relatively constant”. Further, the “effect on food intake” value in data set [3] is “did not affect food intake”. The “liver weight between dietary groups” value in data set [3] (4 weeks) is reported as “no significant difference in liver weight”. For the same compound, the “fecal zeaxanthin excretion, Isx^−/−/Bco2^−/− versus Bco2^−/− mice” value in data set [4] is recorded as “excreted less zeaxanthin”. Also, the “ERG responses under photopic and scotopic conditions” value in data set [5] is reported as “normal responses”. Also, the “skin phenotype (ears, eyelids, nostrils)” value in data set [6] is recorded as “yellow skin color phenotype”. In addition, the “OCT: retinal morphology, supplemented versus non-supplemented mice” value in data set [7] is “no differences in the stratification of the retinal layers”. Besides, the “form of zeaxanthin detectable in liver” value in data set [8] (50 mg zeaxanthin diet, Bco2^−/− and Isx^−/−/Bco2^−/− mice, 4 weeks) was “only the oxidized form of zeaxanthin became detectable”. Besides, the “total zeaxanthin in eWAT, Isx^−/−/Bco2^−/− versus Bco2^−/− mice” value in data set [8] (50 mg/kg or 250 mg/kg diet, 4 weeks) is “significantly higher amounts”. Further, in data set [8] (50 mg/kg zeaxanthin, Bco2^−/− and Isx^−/−/Bco2^−/− mice), the “concentration of carotenoids in eWAT and eyes compared with kidney and serum” value is recorded as “two-fold higher”. In addition, in data set [8] (WT mice, 250 mg/kg diet, 4 weeks, major metabolite parent compound), the “amount of zeaxanthin in jejunum relative to other parts of the intestine” value is reported as “highest amount”.

(Values after PMC10250156 (Molecular Metabolism, 2023).)
